ChEMBL document CHEMBL1156677, “Oxoisoaporphine alkaloid derivatives: synthesis, DNA binding affinity and cytotoxicity” (Eur J Med Chem, 2008)

Legend:
Format in all cases: functional, cell-based
MCF7 = assay: Cytotoxicity against human MCF7 cells after 48 hrs by MTT assay; conditions: MCF7, 48 h
Outline: (§1)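 Cells in exponential growth were trypsinised, centrifuged at 180 × g for 3 min, resuspended at 5 × 10^4 cells/ml and seeded. After 48 h drug exposure, MTT (1 mg/mL) added for 4 h. Formazan dissolved in DMSO, OD read at 570 nm. Each dose run in triplicate. IC50 derived from mean OD and reported as the mean of three independent assays.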

HepG2 = assay: Cytotoxicity against human HepG2 cells after 48 hrs by MTT assay; conditions: HepG2, 48 h; outline: as §1
NCI-H460 = assay: Cytotoxicity against human NCI-H460 cells after 48 hrs by MTT assay; conditions: NCI-H460, 48 h; outline: as §1

Structure (SMILES) | IC50 (MCF7) [µM] | IC50 (HepG2) [µM] | IC50 (NCI-H460) [µM]
O=C(CN1CCCC1)Nc1ccc2c(c1)C(=O)c1cccc3ccnc-2c13 | 11.8 | 8.14 | 2.09
O=C(CCN1CCCCC1)Nc1ccc2c(c1)C(=O)c1cccc3ccnc-2c13 | 5.07 | 6.36 | 4.23
O=C1c2ccccc2-c2nccc3cccc1c23 | > 100 | > 100 | 
O=C(CCCN1CCCC1)Nc1ccc2c(c1)C(=O)c1cccc3ccnc-2c13 | 27.4 | 12.9 | 9.08
CN(C)CCNCCC(=O)Nc1ccc2c(c1)C(=O)c1cccc3ccnc-2c13 | 28.1 | 21 | 30.3
CCN(CC)CCC(=O)Nc1ccc2c(c1)C(=O)c1cccc3ccnc-2c13 | 12.7 | 12.1 | 4.99
CN(C)CCCC(=O)Nc1ccc2c(c1)C(=O)c1cccc3ccnc-2c13 | 11.5 | 29.8 | 19.3
Nc1ccc2c(c1)C(=O)c1cccc3ccnc-2c13 | 20.4 | 19.7 | 35.5
O=C(CCN1CCCC1)Nc1ccc2c(c1)C(=O)c1cccc3ccnc-2c13 | 7.96 | 8.18 | 16.7
O=C(CCNCCO)Nc1ccc2c(c1)C(=O)c1cccc3ccnc-2c13 | 4.3 | 3.88 | 2.36
CN(C)CC(=O)Nc1ccc2c(c1)C(=O)c1cccc3ccnc-2c13 | 17.5 | 9.69 | 9.22
CN(C)CCC(=O)Nc1ccc2c(c1)C(=O)c1cccc3ccnc-2c13 | 9.11 | 7.74 | 6.71
